Measurements: PubChem BioAssay
Calls of active or inactive are those of the source.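 The calls were made as follows, unless noted: active = Her2 level under about 52% in both replicate screens, with viability over 70% of control (limit read from the data); inconclusive = Her2 under the limit in one screen only, or viability under 70%; inactive = Her2 level above the set limit.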

Assays:
[1] = reducers of endogenous Her2 protein level, primary screen, SKBR3 breast tumor cells, AlphaScreen, ATP viability (AID 461); conditions: 18-24 h, measured here: SKBR3 viability, ATP luminescence, at 10 µM;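 as to Her2 level: lower value means less Her2 protein in the cells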;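 as to viability: percent of carrier control wells set as 100% viability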
[2] = molecular target: Receptor tyrosine-protein kinase erbB-2 (Homo sapiens) (UniProt P04626); assay: as above; conditions: 18-24 h, at 10 µM, stronger effect = lower value
[3] = SK-BR-3 cell growth inhibitors, pilot screen, 24 h, human (AID 572;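 active = viability at or below 10% of carrier control in both of two separate runs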;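 also: compound exposure lasted between 18 and 24 h rather than exactly 24 h; 100% = carrier-treated control wells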); conditions: SK-BR-3 viability, CellTiter-Glo luminescence, at 10 µM, stronger effect = lower value
[4] = HUVEC growth inhibition – cell-based, human, primary screen (AID 575;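 active = viability at or below 30% in both replicate assays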;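 also: 100% = median of untreated cell wells with 0.1% DMSO on each plate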); conditions: HUVEC proliferation, CellTiter-Glo luminescence, 72 h; at 10 µM; stronger effect = lower value
How it was run: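 material = primary HUVEC, no more than 12 passages | input = 1250 cells per well | controls = vehicle and MePR control wells | measured by = CTG luminescence | times = 72 h compound incubation | format = collagen-coated 384-well format | read-out = % viability vs DMSO wells | doses = single 10 µM dose, 0.1% DMSO, from 5x medium stock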

[5] = growth inhibitors of H69AR lung tumor, primary screen, human, duplicate replicates (AID 580;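 active = viability at or under a set limit in both replicates, limit being median viability minus 3 SD, cut at about 48% in these data, passing the limit was not always enough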;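 also: 100% = mean luminescence of untreated wells and 0% = no signal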); conditions: H69AR lung tumor cells viability, ATP luminescence, 72 h; at 10 µM; stronger effect = lower value
[6] = reversal of MRP1-mediated doxorubicin resistance, pilot screen, H69AR cells, doxorubicin co-treatment (AID 601;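 active = viability loss from added drug above about 55%, and viability with drug at most 40%, in both replicates, limit read from the data, passing the limit was not always enough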); conditions: CellTiter-Glo, 72 h, at 10 µM; for differential viability (reversal): stronger effect = higher value
[7] = 384-well plate pilot, post-Golgi transport modulator project, inhibition of yeast transport mutant growth (AID 636; in the data active = inhibition above about 31%); conditions: absorbance 615 nm, about 18 h, stronger effect = higher value
[8] = growth suppression of yeast trafficking mutant, preliminary HTS, modulators of trafficking downstream of Golgi apparatus project, 1536-format plate, OD 615 nm (AID 637; in the data active = inhibition above about 30%); conditions: yeast transport mutant growth, absorbance 615 nm, 18 h; stronger effect = higher value
[9] = H69AR cells + 2 uM doxorubicin, measured here: viability with 2 uM doxorubicin, stronger effect = lower value
[10] = H69AR cells, compound alone cytotoxicity

Receptor tyrosine-protein kinase erbB-2 (Homo sapiens), sequence (P04626 whole entry, looked up): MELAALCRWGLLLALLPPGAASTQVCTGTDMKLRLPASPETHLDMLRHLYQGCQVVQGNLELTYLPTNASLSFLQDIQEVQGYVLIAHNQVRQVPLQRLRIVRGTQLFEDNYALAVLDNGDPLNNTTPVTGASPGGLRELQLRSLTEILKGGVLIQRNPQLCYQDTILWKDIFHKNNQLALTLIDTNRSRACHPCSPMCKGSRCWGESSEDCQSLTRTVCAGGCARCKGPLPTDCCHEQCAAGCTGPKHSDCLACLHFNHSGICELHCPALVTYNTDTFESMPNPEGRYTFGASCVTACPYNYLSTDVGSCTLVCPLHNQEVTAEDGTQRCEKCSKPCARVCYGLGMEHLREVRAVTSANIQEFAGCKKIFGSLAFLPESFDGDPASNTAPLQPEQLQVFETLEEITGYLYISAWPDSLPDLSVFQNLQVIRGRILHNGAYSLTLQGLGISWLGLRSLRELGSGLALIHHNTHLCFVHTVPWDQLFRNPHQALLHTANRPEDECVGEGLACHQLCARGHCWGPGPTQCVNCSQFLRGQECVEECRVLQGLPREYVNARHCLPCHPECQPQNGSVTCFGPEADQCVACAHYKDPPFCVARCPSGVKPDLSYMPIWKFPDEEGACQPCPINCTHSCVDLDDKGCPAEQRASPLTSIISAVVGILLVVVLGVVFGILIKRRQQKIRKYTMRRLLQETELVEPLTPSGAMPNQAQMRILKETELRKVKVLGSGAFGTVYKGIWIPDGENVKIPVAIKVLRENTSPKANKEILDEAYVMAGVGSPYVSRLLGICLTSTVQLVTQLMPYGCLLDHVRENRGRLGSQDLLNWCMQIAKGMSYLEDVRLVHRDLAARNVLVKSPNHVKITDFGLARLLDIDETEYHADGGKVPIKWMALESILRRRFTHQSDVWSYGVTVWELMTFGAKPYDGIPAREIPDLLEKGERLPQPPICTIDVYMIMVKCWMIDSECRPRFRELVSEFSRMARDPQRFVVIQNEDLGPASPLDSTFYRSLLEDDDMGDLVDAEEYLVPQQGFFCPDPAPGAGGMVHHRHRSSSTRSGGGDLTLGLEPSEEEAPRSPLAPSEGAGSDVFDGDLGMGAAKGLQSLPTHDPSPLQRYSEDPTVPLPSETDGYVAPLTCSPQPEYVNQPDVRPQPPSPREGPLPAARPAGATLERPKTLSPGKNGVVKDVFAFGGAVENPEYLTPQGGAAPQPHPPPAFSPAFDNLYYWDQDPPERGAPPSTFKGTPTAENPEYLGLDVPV

Compound	viability [1]	Her2 level [2]	viability [3]	viability [4]	viability [5]	differential viability (reversal) ([6]; H69AR cells + 2 uM doxorubicin)	viability [6, 9]	viability [6, 10]	inhibition [7]	inhibition [8]
Cc1ccc(C2/C(=C(/O)c3cnn(-c4ccccc4)c3C)C(=O)C(=O)N2CCN2CCOCC2)o1 (stereo not given)	77.5%	79% (inactive)	77.5% (inactive)	112% (inactive)	85% (inactive)	7.89% (inactive)	77.1%	85%	-4.61% (inactive)	-1.09% (inactive)
CCSc1nnc(-c2ccc(OC)cc2)o1	100%	93.5% (inactive)	100% (inactive)	92.7% (inactive)	81.2% (inactive)	-10.4% (inactive)	91.6%	81.2%	-0.51% (inactive)	-11% (inactive)
Nc1nonc1-c1noc(-c2ccccc2Br)n1	112%	76.5% (inactive)	112% (inactive)	54.7% (inactive)	95.1% (inactive)	3.17% (inactive)	92%	95.1%	-6.62% (inactive)	5.67% (inactive)
COc1cccc(-n2c(C)nc3c(cnn3-c3ccc(Cl)cc3)c2=O)c1	92.5%	86% (inactive)	92.5% (inactive)	79.8% (inactive)	76.3% (inactive)	-1.66% (inactive)	78%	76.3%	-4.47% (inactive)	4.19% (inactive)
Cc1ccccc1NS(=O)(=O)c1cc(C(=O)N2CCCC2)ccc1C	108%	91.5% (inactive)	108% (inactive)	82.9% (inactive)	84.2% (inactive)	-4.14% (inactive)	88.4%	84.2%	-5.14% (inactive)	-8.25% (inactive)
COc1ccc(CCNC(=O)CN(c2ccccc2OC)S(C)(=O)=O)cc1	112%	99.5% (inactive)	112% (inactive)	93.5% (inactive)	99.9% (inactive)	15.6% (inactive)	84.3%	99.9%	-2.08% (inactive)	-1.48% (inactive)
O=C(NCC1COc2ccccc2O1)c1ccc(NC(=O)c2ccco2)cc1 (stereo not given)	85.5%	83% (inactive)	85.5% (inactive)	105% (inactive)	99.1% (inactive)	6.69% (inactive)	92.4%	99.1%	0% (inactive)	-2.33% (inactive)
CC1Cc2ccccc2N1C(=O)c1cnsn1 (stereo not given)	136%	103% (inactive)	136% (inactive)	86.3% (inactive)	97.8% (inactive)	10.4% (inactive)	87.4%	97.8%	-6.71% (inactive)	-10.8% (inactive)
CCOC(=O)c1c(N)nn(C(=O)C(C)C)c1-c1ccccc1	97%	119% (inactive)	97% (inactive)	82.5% (inactive)	109% (inactive)	15% (inactive)	94%	109%	-5.95% (inactive)	-9.34% (inactive)
CCn1ncc(C2=NOC(C(=O)NCc3ccc(Cl)cc3)C2)c1C (stereo not given)	83.5%	69.5% (inactive)	83.5% (inactive)	38.7% (inactive)	24.4% (active)	-29.8% (inactive)	54.2%	24.4%	-2.89% (inactive)	-0.32% (inactive)
CN(C)S(=O)(=O)c1ccc(S(=O)(=O)N(Cc2ccco2)Cc2ccccc2Cl)cc1	93%	93% (inactive)	93% (inactive)	100% (inactive)	95.8% (inactive)	7.62% (inactive)	88.2%	95.8%	-9.18% (inactive)	-2.7% (inactive)
O=C(c1ccco1)N1CCN(c2c(-c3ccccc3)c3cc(Cl)ccc3[nH]c2=O)CC1	94%	61.5% (inactive)	94% (inactive)	52.4% (inactive)	24.5% (active)	17.6% (inactive)	6.86%	24.5%	-2.11% (inactive)	7.42% (inactive)
CCOC(=O)C(NC(=O)CC)(Nc1ccc(S(=O)(=O)Nc2onc(C)c2C)cc1)C(F)(F)F (stereo not given)	116%	97.5% (inactive)	116% (inactive)	102% (inactive)	106% (inactive)	8.86% (inactive)	97%	106%	-3.77% (inactive)	-0.48% (inactive)
CCOc1ccc(OCC)c2sc(C)nc12	107%	94% (inactive)	107% (inactive)	102% (inactive)	99.5% (inactive)	12.4% (inactive)	87.1%	99.5%	0.79% (inactive)	1.48% (inactive)
Cc1cccc2cc(CN(Cc3nnnn3C3CCCC3)C3CCCCC3)c(=O)[nH]c12	84.5%	109% (inactive)	84.5% (inactive)	72.7% (inactive)	79.4% (inactive)	0.525% (inactive)	78.9%	79.4%	-1.71% (inactive)	-10.2% (inactive)
CC(NC(=O)NCCCC(=O)O)(C(F)(F)F)C(F)(F)F	104%	82% (inactive)	104% (inactive)	97.6% (inactive)	105% (inactive)	8.72% (inactive)	96.5%	105%	-7.53% (inactive)	1.59% (inactive)

Compound	viability [1]	Her2 level [2]	viability [3]	viability [4]	viability [5]	differential viability (reversal) ([6]; H69AR cells + 2 uM doxorubicin)	viability [6, 9]	viability [6, 10]	inhibition [7]	inhibition [8]
CCn1cc(C(=O)NCCN(C)CCc2ccccc2)c(=O)c2cc(S(=O)(=O)N(C)C)ccc21	90%	106% (inactive)	90% (inactive)	75.9% (inactive)	81.2% (inactive)	1.48% (inactive)	79.8%	81.2%	-1.73% (inactive)	12.6% (inactive)
O=C1c2cccnc2C(O)N1Cc1ccc(F)cc1 (stereo not given)	104%	88% (inactive)	104% (inactive)	88.8% (inactive)	102% (inactive)	3.87% (inactive)	97.7%	102%	-4.53% (inactive)	2.95% (inactive)
O=c1[nH]c(Nc2ccccc2)cc2ccccc12	94.5%	92% (inactive)	94.5% (inactive)	82.2% (inactive)	101% (inactive)	3.34% (inactive)	97.9%	101%	2.5% (inactive)	14.3% (inactive)
COC(=O)CN(c1ccc(F)cc1)S(=O)(=O)c1ccccc1	91.5%	109% (inactive)	91.5% (inactive)	122% (inactive)	92.1% (inactive)	-0.7% (inactive)	92.8%	92.1%	0.13% (inactive)	-3.93% (inactive)
CCOC(=O)C1CCN(c2nc3ccccc3nc2C(C#N)C(=O)OC(C)C)CC1 (stereo not given)	95%	124% (inactive)	95% (inactive)	83.9% (inactive)	84.2% (inactive)	-3.45% (inactive)	87.6%	84.2%	1.37% (inactive)	4.6% (inactive)
CCOc1ccc(C(CC(=O)O)NC(=O)c2ccco2)cc1OC (stereo not given)	102%	102% (inactive)	102% (inactive)	104% (inactive)	94.2% (inactive)	1.89% (inactive)	92.3%	94.2%	-6.76% (inactive)	-1.33% (inactive)
COc1ccccc1CC(NC(C)=O)C(=O)NC1CCN(c2nnnn2-c2ccccc2)CC1 (stereo not given)	97%	102% (inactive)	97% (inactive)	94.8% (inactive)	96.5% (inactive)	-1.01% (inactive)	97.5%	96.5%	-0.95% (inactive)	0% (inactive)
CCOC(=O)c1ccc(Oc2nc(NC)nc(OC)n2)cc1	100%	108% (inactive)	100% (inactive)	103% (inactive)	104% (inactive)	5.53% (inactive)	98.8%	104%	-1.35% (inactive)	-6.67% (inactive)
O=C(C1=C(O)C(=O)N(Cc2ccccc2)C1c1ccncc1)c1ccco1 (stereo not given)	97.5%	111% (inactive)	97.5% (inactive)	109% (inactive)	104% (inactive)	3.21% (inactive)	101%	104%	-0.26% (inactive)	-5.33% (inactive)
CCOc1cccc(Oc2ccc(C(F)(F)F)cn2)c1	99%	93.5% (inactive)	99% (inactive)	99.6% (inactive)	99.9% (inactive)	6.58% (inactive)	93.3%	99.9%	-7.33% (inactive)	0.81% (inactive)
CC(C)CNC(=O)c1ccccc1NC(=O)CN(c1ccc2c(c1)OCCO2)S(C)(=O)=O	92%	121% (inactive)	92% (inactive)	96.8% (inactive)	92.3% (inactive)	1.55% (inactive)	90.8%	92.3%	-0.27% (inactive)	-8.23% (inactive)
CCN(CC)C(=O)c1sc2nc(-c3cccs3)cc(-c3cccs3)c2c1N	102%	88.5% (inactive)	102% (inactive)	76.2% (inactive)	71.8% (inactive)	-12.7% (inactive)	84.5%	71.8%	-4.67% (inactive)	21% (inactive)
O=c1c(-c2ccc(F)cc2)coc2c3c(ccc12)OCCO3	100%	78.5% (inactive)	100% (inactive)	120% (inactive)	107% (inactive)	20% (inactive)	86.7%	107%	0.13% (inactive)	-6.73% (inactive)
CCOC(=O)c1sc2nc3c(cc2c1N)COC(C)(C)C3	97%	92% (inactive)	97% (inactive)	111% (inactive)	98.4% (inactive)	3.91% (inactive)	94.5%	98.4%	-6.4% (inactive)	-3.23% (inactive)
Nc1nnc(SCCOc2ccccc2)s1	86.5%	80% (inactive)	86.5% (inactive)	72.1% (inactive)	97.4% (inactive)	9.2% (inactive)	88.2%	97.4%	-3.82% (inactive)	-2.73% (inactive)
O=C(COn1nnc2ccc(C(F)(F)F)cc21)Nc1nnc(-c2ccccc2)o1	87%	92.5% (inactive)	87% (inactive)	68.2% (inactive)	97.8% (inactive)	15.5% (inactive)	82.3%	97.8%	-7.76% (inactive)	-3.27% (inactive)
